Results: ChEMBL document CHEMBL1138609, “Amiloride derived inhibitors of acid-sensing ion channel-3 (ASIC3)” (Bioorg Med Chem Lett, 2009)
Calls of active or inactive are those of the source. The rule behind the calls is not given here.

How the values were obtained:
[1] = target: T1, Acid-sensing ion channel 3 (Homo sapiens) (UniProt Q9UHC3); assay: Inhibition of ASIC3 at 20 uM assessed as inhibition of peak current by patch clamp electrophysiology relative to baseline
T1 sequence (whole entry): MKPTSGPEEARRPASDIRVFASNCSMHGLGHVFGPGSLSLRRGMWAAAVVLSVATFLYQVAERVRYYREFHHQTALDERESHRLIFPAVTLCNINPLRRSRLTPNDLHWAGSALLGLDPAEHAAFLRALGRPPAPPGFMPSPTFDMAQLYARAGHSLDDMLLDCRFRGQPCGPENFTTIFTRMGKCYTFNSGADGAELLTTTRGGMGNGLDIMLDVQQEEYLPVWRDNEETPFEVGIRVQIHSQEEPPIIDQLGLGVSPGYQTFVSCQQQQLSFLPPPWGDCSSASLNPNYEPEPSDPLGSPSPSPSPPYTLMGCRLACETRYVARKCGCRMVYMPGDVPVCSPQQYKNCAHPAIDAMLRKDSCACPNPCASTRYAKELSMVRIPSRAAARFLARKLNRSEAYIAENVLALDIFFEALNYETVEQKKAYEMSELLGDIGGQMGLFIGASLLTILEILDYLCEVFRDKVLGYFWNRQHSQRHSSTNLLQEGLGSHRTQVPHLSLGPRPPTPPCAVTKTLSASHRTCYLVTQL
Procedure, shortened: (§1)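 Automated patch clamp on ASIC3 channels, used both for single-dose screening and for multi-dose follow-up. Extracellular solution: 150 NaCl, 5 KCl, 2 CaCl2, 1 MgCl2, 12 dextrose, with HEPES pH 7.4 or MES pH 5.5. Compound applied 120 s before acid. Peak current compared with vehicle or baseline peak; N = 3.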

[2] = target: T1, Acid-sensing ion channel 3 (Homo sapiens); assay: Inhibition of ASIC3 assessed as inhibition of peak current at 1 uM by patch clamp electrophysiology relative to baseline; procedure, shortened: as §1
[3] = target: T2, Acid-sensing ion channel 3 (Homo sapiens, UniProt Q9UHC3); assay: Inhibition of ASIC3 assessed as inhibition of peak current by patch clamp electrophysiology; procedure, shortened: as §1
T2 sequence (Q9UHC3 whole entry): T1 sequence (whole entry)

Rattus norvegicus [4] = species: Rattus norvegicus; assay: activity against Sprague-Dawley rat complete Freund's adjuvant-induced inflammatory pain model assessed as reversal of mechanical hypersensitivity after 30 mins
[5] = Drug level in Sprague-Dawley rat brain after 30 mins; type: ADME, tissue-based; conditions: read-out: Drug uptake
Procedure, shortened: (§2)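 Rats from the CFA inflammatory pain study were sampled 30 min after dosing. Average concentrations were measured in plasma and in brain.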

Rattus norvegicus [6] = assay: activity against Sprague-Dawley rat complete Freund's adjuvant-induced inflammatory pain model assessed as reversal of mechanical hypersensitivity at 30 mg/kg, ip after 30 mins
[7] = Plasma concentration in Sprague-Dawley rat after 30 mins; type: ADME, cell-free; procedure, shortened: as §2
[8] = target: T3, Acid-sensing ion channel 3 (Rattus norvegicus, UniProt O35240); assay: Inhibition of rat ASIC3 assessed as inhibition of peak current by patch clamp electrophysiology; procedure, shortened: as §1
T3 sequence (O35240 whole entry): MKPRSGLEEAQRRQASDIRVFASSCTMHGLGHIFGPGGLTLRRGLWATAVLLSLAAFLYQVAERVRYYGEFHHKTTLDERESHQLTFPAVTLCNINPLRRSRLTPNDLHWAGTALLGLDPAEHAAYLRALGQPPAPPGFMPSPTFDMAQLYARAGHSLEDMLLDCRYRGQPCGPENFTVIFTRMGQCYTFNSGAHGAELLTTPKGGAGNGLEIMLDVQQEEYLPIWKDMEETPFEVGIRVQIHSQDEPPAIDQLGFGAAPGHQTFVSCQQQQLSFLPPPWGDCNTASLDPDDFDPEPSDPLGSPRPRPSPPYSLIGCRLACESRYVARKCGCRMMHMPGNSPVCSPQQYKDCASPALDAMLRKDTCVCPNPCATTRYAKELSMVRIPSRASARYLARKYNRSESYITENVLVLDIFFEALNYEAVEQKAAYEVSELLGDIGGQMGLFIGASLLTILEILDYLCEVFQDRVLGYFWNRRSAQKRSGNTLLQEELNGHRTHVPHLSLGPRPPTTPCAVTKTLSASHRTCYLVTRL

SMILES	inhibition [1] [%]	inhibition [2] [%]	further results
NC(N)=NC(=O)c1nc(Cl)c(Nc2ccccn2)nc1N	25	–	–
NC(N)=NC(=O)c1nc(Cl)c(NCCc2ccc(F)cc2)nc1N	–	32	–
NC(N)=NC(=O)c1nc(Cl)c(NC2CC2)nc1N	78	–	–
NC(N)=NC(=O)c1nc(Cl)c(NCc2cccc(F)c2)nc1N	90	29	–
N=C(N)NC(=O)c1nc(Cl)c(N)nc1N [AMILORIDE]	65	22	IC50 [3]: 4400 nM
NC(N)=NC(=O)c1nc(Cl)c(N2CCc3ccccc3C2)nc1N	96	52	–
NC(N)=NC(=O)c1nc(Cl)c(NCC(F)(F)F)nc1N	74	–	–
CN1CCN(c2nc(N)c(C(=O)N=C(N)N)nc2Cl)CC1	51	–	–
N=C(N)NC(=O)c1nc(Cl)c(N2CCCCCC2)nc1N	51	–	–
NC(N)=NC(=O)c1ncc(-c2ccc(-c3ccccc3)cc2)nc1N	–	7	–
NC(N)=NC(=O)c1nc(Cl)c(Nc2ccccc2)nc1N	95	44	–
CN(c1nc(N)c(C(=O)N=C(N)N)nc1Cl)C1CCCCC1	57	–	–
N=C(N)NC(=O)c1ncc(-c2cccc(-c3ccsc3)c2)nc1N	–	–	IC50 [3]: 640 nM
NC(N)=NC(=O)c1nc(Cl)c(NCCc2cccc(F)c2)nc1N	–	46	–
CCCNc1nc(N)c(C(=O)N=C(N)N)nc1Cl	91	24	–
NC(N)=NC(=O)c1ncc(Cc2ccccc2)nc1N	–	4	–
NC(N)=NC(=O)c1ncc(-c2ccccc2)nc1N	–	35	–
NC(N)=NC(=O)c1ncc(-c2cccc(-c3ccoc3)c2)nc1N	82	30	–
NC(N)=NC(=O)c1nc(Cl)c(NCCc2ccccc2F)nc1N	–	34	–
NC(N)=NC(=O)c1nc(Cl)c(NCC2CCc3ccccc3C2)nc1N (stereo unspecified)	–	44	–

SMILES	inhibition [1] [%]	inhibition [2] [%]	further results
Cc1cc(C)cc(-c2cnc(C(=O)N=C(N)N)c(N)n2)c1	95	39	–
NC(N)=NC(=O)c1nc(Cl)c(Nc2cccc(Cl)c2)nc1N	94	47	–
NC(N)=NC(=O)c1nc(Cl)c(Nc2cnc3ccccc3c2)nc1N	–	28	–
NC(N)=NC(=O)c1nc(Cl)c(O)nc1N	9	–	–
NC(N)=NC(=O)c1nc(Cl)c(N2CCc3ccccc32)nc1N	89	46	–
NC(N)=NC(=O)c1nc(Cl)c(NC2CCCCC2)nc1N	92	21	–
NC(N)=NC(=O)c1ncc(-c2cccc(-c3ccccc3)c2)nc1N	–	72	Activity (Rattus norvegicus [4]): Dose-dependent effect; IC50 [3]: 490 nM; concentration at 0.5 h [5]: 79 nM; Activity (Rattus norvegicus [6]): Active; concentration at 0.5 h [7]: 2900 nM; IC50 [8]: 950 nM
NC(N)=NC(=O)c1nc(Cl)c(Nc2ccc3ncccc3c2)nc1N	–	41	–
NC(N)=NC(=O)c1ncc(-c2ccc3ccccc3c2)nc1N	–	6	–
NC(N)=NC(=O)c1nc(Cl)c(NCc2ccc3ccccc3c2)nc1N	93	27	–
NC(N)=NC(=O)c1nc(Cl)c(OCc2ccc3ccccc3c2)nc1N	–	9	–
NC(N)=NC(=O)c1ncc(-c2cccc3ccccc23)nc1N	–	21	–
NC(N)=NC(=O)c1nc(Cl)c(Oc2ccccc2)nc1N	90	23	–
NC(N)=NC(=O)c1ncc(-c2cccc(-c3ccsc3)c2)nc1N	90	58	–
CCCN(C)c1nc(N)c(C(=O)N=C(N)N)nc1Cl	91	32	–
NC(N)=NC(=O)c1ncc(-c2ccsc2)nc1N	–	23	–
COc1nc(N)c(C(=O)N=C(N)N)nc1Cl	–	21	–
NC(N)=NC(=O)c1nc(Cl)c(N2CCOCC2)nc1N	60	–	–
N=C(N)NC(=O)c1nc(Cl)c(NCCc2ccccc2)nc1N	94	46	–
NC(N)=NC(=O)c1nc(Cl)c(NCc2ccc(Cl)cc2)nc1N	97	46	–

SMILES	inhibition [1] [%]	inhibition [2] [%]	further results
NC(N)=NC(=O)c1nc(Cl)c(Oc2ccc3ccccc3n2)nc1N	–	34	–
NC(N)=NC(=O)c1nc(Cl)c(Oc2cc3ccccc3cn2)nc1N	–	11	–
NC(N)=NC(=O)c1nc(Cl)c(Nc2ccncc2)nc1N	–	14	–
C=CCNc1nc(N)c(C(=O)N=C(N)N)nc1Cl	78	16	–
NC(N)=NC(=O)c1nc(Cl)c(NCC2CCCCC2)nc1N	96	28	–
NC(N)=NC(=O)c1nc(Cl)c(NCc2ccccc2Cl)nc1N	90	31	–
NC(N)=NC(=O)c1nc(Cl)c(Nc2ccc3ccccc3c2)nc1N	98	62	IC50 [3]: 510 nM
NC(N)=NC(=O)c1nc(Cl)c(Sc2ccc3ccccc3c2)nc1N	–	12	–
NC(N)=NC(=O)c1nc(Cl)c(Oc2ccc3ccccc3c2)nc1N	91	33	–
NC(N)=NC(=O)c1nc(Cl)c(NCc2ccccc2F)nc1N	92	26	–
NC(N)=NC(=O)c1ncc(-c2ccccc2-c2ccccc2)nc1N	–	8	–
NC(N)=NC(=O)c1nc(Cl)c(Nc2ccc(C(F)(F)F)cc2)nc1N	–	50	–
NC(N)=NC(=O)c1nc(Cl)c(N2CCCC2)nc1N	84	12	–
CSc1nc(N)c(C(=O)N=C(N)N)nc1Cl	–	12	–
NC(N)=NC(=O)c1nc(Cl)c(Sc2ccccc2)nc1N	–	11	–
NC(N)=NC(=O)c1nc(Cl)c(N2CCCCC2)nc1N	85	–	–
CC(C)(C)Nc1nc(N)c(C(=O)N=C(N)N)nc1Cl	48	–	–
NC(N)=NC(=O)c1nc(Cl)c(Oc2ccc3cccnc3c2)nc1N	–	32	–
CN(C)c1nc(N)c(C(=O)NC(=N)N)nc1Cl	91	37	–
